Experimental data as given in ChEMBL document CHEMBL4261538, “Synthesis and molecular docking studies of xanthone attached amino acids as potential antimicrobial and anti-inflammatory agents” (Medchemcomm, 2017).
Values after ≈ are worked out from the molar mass of the structure shown.

Key:
Bacillus subtilis [1] = test: Antibacterial activity against Bacillus subtilis at 25 ug/ml incubated for 24 hrs by agar well diffusion method; type: functional; conditions: read-out: DIZ
How it was run: (§1)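 Bacteria grown in nutrient broth at 37 °C for 24 h, then subcultured at room temperature. Compounds dissolved in DMSO at 5 mg mL⁻¹ and 5–20 µL added to 6 mm wells, giving 25, 50, 75, 100 µg per well. Gentamicin was the positive control and DMSO the negative control. Plates held at 37 °C for 24 h, then inhibition zone diameter (mm) measured. Values are means of three determinations.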

Candida albicans [2] = test: Antifungal activity against Candida albicans at 75 ug/ml incubated for 48 hrs by agar well diffusion method; type: functional; conditions: read-out: DIZ
How it was run: (§2)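 Compounds dissolved in DMSO at 5 mg mL⁻¹ and 5–20 µL added to 6 mm wells, giving 25, 50, 75, 100 µg per well. Bavistin was the positive control and DMSO the negative control. Plates incubated at 28 °C for 48 h, then inhibition zone diameter (mm) measured. Values are means of three determinations.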

Klebsiella pneumoniae [3] = test: Antibacterial activity against Klebsiella pneumoniae at 75 ug/ml incubated for 24 hrs by agar well diffusion method; type: functional; conditions: read-out: DIZ; how it was run: as §1
Bacillus subtilis [4] = test: Antibacterial activity against Bacillus subtilis at 50 ug/ml incubated for 24 hrs by agar well diffusion method; type: functional; conditions: read-out: DIZ; how it was run: as §1
Aspergillus niger [5] = test: Antifungal activity against Aspergillus niger at 50 ug/ml incubated for 48 hrs by agar well diffusion method; type: functional; conditions: read-out: DIZ; how it was run: as §2
Staphylococcus aureus [6] = test: Antibacterial activity against Staphylococcus aureus at 25 ug/ml incubated for 24 hrs by agar well diffusion method; type: functional; conditions: read-out: DIZ; how it was run: as §1
Staphylococcus aureus [7] = test: Antibacterial activity against Staphylococcus aureus at 50 ug/ml incubated for 24 hrs by agar well diffusion method; type: functional; conditions: read-out: DIZ; how it was run: as §1
Candida albicans [8] = test: Antifungal activity against Candida albicans at 25 ug/ml incubated for 48 hrs by agar well diffusion method; type: functional; conditions: read-out: DIZ; how it was run: as §2
Fusarium oxysporum [9] = test: Antifungal activity against Fusarium oxysporum at 75 ug/ml incubated for 48 hrs by agar well diffusion method; type: functional; conditions: read-out: DIZ; how it was run: as §2
Aspergillus niger [10] = test: Antifungal activity against Aspergillus niger at 100 ug/ml incubated for 48 hrs by agar well diffusion method; type: functional; conditions: read-out: DIZ; how it was run: as §2
Klebsiella pneumoniae [11] = test: Antibacterial activity against Klebsiella pneumoniae at 50 ug/ml incubated for 24 hrs by agar well diffusion method; type: functional; conditions: read-out: DIZ; how it was run: as §1
Aspergillus niger [12] = test: Antifungal activity against Aspergillus niger at 25 ug/ml incubated for 48 hrs by agar well diffusion method; type: functional; conditions: read-out: DIZ; how it was run: as §2
Candida albicans [13] = test: Antifungal activity against Candida albicans incubated for 48 to 72 hrs by microdilution method; type: functional
How it was run: (§3)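 Sabouraud agar plates inoculated with fungal suspension at 10⁵ CFU mL⁻¹ plus serially diluted compounds and bavistin reference, both in DMSO. Incubated at 25 °C for 48–72 h. MIC is the lowest concentration completely inhibiting growth. Values are means of three determinations.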

Bacillus subtilis [14] = test: Antibacterial activity against Bacillus subtilis at 100 ug/ml incubated for 24 hrs by agar well diffusion method; type: functional; conditions: read-out: DIZ; how it was run: as §1
Fusarium oxysporum [15] = test: Antifungal activity against Fusarium oxysporum at 25 ug/ml incubated for 48 hrs by agar well diffusion method; type: functional; conditions: read-out: DIZ; how it was run: as §2
Escherichia coli [16] = test: Antibacterial activity against Escherichia coli at 25 ug/ml incubated for 24 hrs by agar well diffusion method; type: functional; conditions: read-out: DIZ; how it was run: as §1
Erythrocyte = test: Anti-inflammatory activity in human RBC assessed as inhibition of hypotonic solution-induced hemolysis after 10 mins by spectrophotometric method; type: functional, cell-based
How it was run: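 Human blood (heparinized) washed with 0.9% saline, packed cells made into a 40% v/v stock in isotonic phosphate buffer (154 mM NaCl, 10 mM sodium phosphate, pH 7.4). Stock RBC mixed with hypotonic buffer (50 mM NaCl, 10 mM phosphate, pH 7.4) plus sample at 20–100 µg mL⁻¹.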

Bacillus subtilis [17] = test: Antibacterial activity against Bacillus subtilis incubated for 24 hrs by microdilution method; type: functional
Klebsiella pneumoniae [18] = test: Antibacterial activity against Klebsiella pneumoniae at 25 ug/ml incubated for 24 hrs by agar well diffusion method; type: functional; conditions: read-out: DIZ; how it was run: as §1
Escherichia coli [19] = test: Antibacterial activity against Escherichia coli at 75 ug/ml incubated for 24 hrs by agar well diffusion method; type: functional; conditions: read-out: DIZ; how it was run: as §1
Fusarium oxysporum [20] = test: Antifungal activity against Fusarium oxysporum at 50 ug/ml incubated for 48 hrs by agar well diffusion method; type: functional; conditions: read-out: DIZ; how it was run: as §2
Klebsiella pneumoniae [21] = test: Antibacterial activity against Klebsiella pneumoniae incubated for 24 hrs by microdilution method; type: functional
Escherichia coli [22] = test: Antibacterial activity against Escherichia coli at 50 ug/ml incubated for 24 hrs by agar well diffusion method; type: functional; conditions: read-out: DIZ; how it was run: as §1
Fusarium oxysporum [23] = test: Antifungal activity against Fusarium oxysporum at 100 ug/ml incubated for 48 hrs by agar well diffusion method; type: functional; conditions: read-out: DIZ; how it was run: as §2
Klebsiella pneumoniae [24] = test: Antibacterial activity against Klebsiella pneumoniae at 100 ug/ml incubated for 24 hrs by agar well diffusion method; type: functional; conditions: read-out: DIZ; how it was run: as §1
Staphylococcus aureus [25] = test: Induction of cell membrane damage in Staphylococcus aureus assessed as cell content leakage at MIC by spectrophotometric method; type: functional, organism-based; conditions: TDE = time-dependent effect
How it was run: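 Log-phase S. aureus inoculated into 0.1% sterile peptone water, with an untreated control, and held at 37 °C for 0, 30, 60 and 120 min. 1 mL of broth centrifuged and supernatant OD read at 260 nm to measure released DNA. Run in triplicate, repeated three times.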

Escherichia coli [26] = test: Antibacterial activity against Escherichia coli incubated for 24 hrs by microdilution method; type: functional
Staphylococcus aureus [27] = test: Antibacterial activity against Staphylococcus aureus at 100 ug/ml incubated for 24 hrs by agar well diffusion method; type: functional; conditions: read-out: DIZ; how it was run: as §1
Candida albicans [28] = test: Antifungal activity against Candida albicans at 50 ug/ml incubated for 48 hrs by agar well diffusion method; type: functional; conditions: read-out: DIZ; how it was run: as §2
Fusarium oxysporum [29] = test: Antifungal activity against Fusarium oxysporum incubated for 48 to 72 hrs by microdilution method; type: functional; how it was run: as §3
Aspergillus niger [30] = test: Antifungal activity against Aspergillus niger incubated for 48 to 72 hrs by microdilution method; type: functional; how it was run: as §3
Aspergillus niger [31] = test: Antifungal activity against Aspergillus niger at 75 ug/ml incubated for 48 hrs by agar well diffusion method; type: functional; conditions: read-out: DIZ; how it was run: as §2
Staphylococcus aureus [32] = test: Antibacterial activity against Staphylococcus aureus incubated for 24 hrs by microdilution method; type: functional
Escherichia coli [33] = test: Antibacterial activity against Escherichia coli at 100 ug/ml incubated for 24 hrs by agar well diffusion method; type: functional; conditions: read-out: DIZ; how it was run: as §1
Candida albicans [34] = test: Antifungal activity against Candida albicans at 100 ug/ml incubated for 48 hrs by agar well diffusion method; type: functional; conditions: read-out: DIZ; how it was run: as §2
Staphylococcus aureus [35] = test: Antibacterial activity against Staphylococcus aureus at 75 ug/ml incubated for 24 hrs by agar well diffusion method; type: functional; conditions: read-out: DIZ; how it was run: as §1
Bacillus subtilis [36] = test: Antibacterial activity against Bacillus subtilis at 75 ug/ml incubated for 24 hrs by agar well diffusion method; type: functional; conditions: read-out: DIZ; how it was run: as §1

MIC (Candida albicans [13]) [µg/mL]	MIC (Bacillus subtilis [17]) [µg/mL]	SMILES	zone of inhibition at 25 µg/mL (Bacillus subtilis [1]) [mm]	zone of inhibition at 75 µg/mL (Candida albicans [2]) [mm]	zone of inhibition at 75 µg/mL (Klebsiella pneumoniae [3]) [mm]	zone of inhibition at 50 µg/mL (Bacillus subtilis [4]) [mm]	zone of inhibition at 50 µg/mL (Aspergillus niger [5]) [mm]	zone of inhibition at 25 µg/mL (Staphylococcus aureus [6]) [mm]	zone of inhibition at 50 µg/mL (Staphylococcus aureus [7]) [mm]	zone of inhibition at 25 µg/mL (Candida albicans [8]) [mm]	zone of inhibition at 75 µg/mL (Fusarium oxysporum [9]) [mm]	zone of inhibition at 100 µg/mL (Aspergillus niger [10]) [mm]	zone of inhibition at 50 µg/mL (Klebsiella pneumoniae [11]) [mm]	zone of inhibition at 25 µg/mL (Aspergillus niger [12]) [mm]	zone of inhibition at 100 µg/mL (Bacillus subtilis [14]) [mm]	zone of inhibition at 25 µg/mL (Fusarium oxysporum [15]) [mm]	zone of inhibition at 25 µg/mL (Escherichia coli [16]) [mm]	IC50 (Erythrocyte) [µg/mL]	zone of inhibition at 25 µg/mL (Klebsiella pneumoniae [18]) [mm]	zone of inhibition at 75 µg/mL (Escherichia coli [19]) [mm]	other results
30 (≈ 65.3 µM)	26 (≈ 56.6 µM)	CC(C)(C)OC(=O)N[C@@H](Cc1ccccc1)C(=O)Oc1ccc2c(=O)c3ccccc3oc2c1	17	32	33	26	28	18	25	22	27	40	27	17	36	14	16	38 (≈ 82.7 µM)	20	32	zone of inhibition at 50 µg/mL (Fusarium oxysporum [20]): 22 mm; MIC (Klebsiella pneumoniae [21]): 26 µg/mL (≈ 56.6 µM); zone of inhibition at 50 µg/mL (Escherichia coli [22]): 25 mm; zone of inhibition at 100 µg/mL (Fusarium oxysporum [23]): 32 mm; zone of inhibition at 100 µg/mL (Klebsiella pneumoniae [24]): 37 mm; Activity (Staphylococcus aureus [25]): Tde; MIC (Escherichia coli [26]): 22 µg/mL (≈ 47.9 µM); zone of inhibition at 100 µg/mL (Staphylococcus aureus [27]): 34 mm; zone of inhibition at 50 µg/mL (Candida albicans [28]): 27 mm; MIC (Fusarium oxysporum [29]): 27 µg/mL (≈ 58.8 µM); MIC (Aspergillus niger [30]): 28 µg/mL (≈ 60.9 µM); zone of inhibition at 75 µg/mL (Aspergillus niger [31]): 35 mm; MIC (Staphylococcus aureus [32]): 25 µg/mL (≈ 54.4 µM); zone of inhibition at 100 µg/mL (Escherichia coli [33]): 34 mm; zone of inhibition at 100 µg/mL (Candida albicans [34]): 38 mm; zone of inhibition at 75 µg/mL (Staphylococcus aureus [35]): 31 mm; zone of inhibition at 75 µg/mL (Bacillus subtilis [36]): 33 mm
24 (≈ 50.5 µM)	20 (≈ 42.1 µM)	CC(C)(C)OC(=O)N[C@@H](Cc1ccc(O)cc1)C(=O)Oc1ccc2c(=O)c3ccccc3oc2c1	20	34	30	28	30	20	26	20	36	41	24	22	37	22	20	32 (≈ 67.3 µM)	18	33	zone of inhibition at 50 µg/mL (Fusarium oxysporum [20]): 29 mm; MIC (Klebsiella pneumoniae [21]): 24 µg/mL (≈ 50.5 µM); zone of inhibition at 50 µg/mL (Escherichia coli [22]): 27 mm; zone of inhibition at 100 µg/mL (Fusarium oxysporum [23]): 42 mm; zone of inhibition at 100 µg/mL (Klebsiella pneumoniae [24]): 34 mm; Activity (Staphylococcus aureus [25]): Tde; MIC (Escherichia coli [26]): 19 µg/mL (≈ 40 µM); zone of inhibition at 100 µg/mL (Staphylococcus aureus [27]): 36 mm; zone of inhibition at 50 µg/mL (Candida albicans [28]): 29 mm; MIC (Fusarium oxysporum [29]): 22 µg/mL (≈ 46.3 µM); MIC (Aspergillus niger [30]): 22 µg/mL (≈ 46.3 µM); zone of inhibition at 75 µg/mL (Aspergillus niger [31]): 37 mm; MIC (Staphylococcus aureus [32]): 21 µg/mL (≈ 44.2 µM); zone of inhibition at 100 µg/mL (Escherichia coli [33]): 36 mm; zone of inhibition at 100 µg/mL (Candida albicans [34]): 37 mm; zone of inhibition at 75 µg/mL (Staphylococcus aureus [35]): 32 mm; zone of inhibition at 75 µg/mL (Bacillus subtilis [36]): 35 mm
